Measured values gathered from unrelated publications.
Target: Mitogen-activated protein kinase kinase kinase 10 (MAP3K10, Homo sapiens, UniProt Q02779)

SMILES	assay	setting	quantity	value
CC(C)(O)c1cncc(-c2nc3ccc(F)cc3n2C2CC2)c1	cell-free assay, competition with immobilised ligand	1 µM	remaining binding	100%
O=C1Nc2ccc(Cl)cc2C1=Cc1cc(Cl)c(O)c(Cl)c1	cell-free assay	0.5 µM	remaining signal	86.8%
CCCOc1ccc([C@@H]2[C@@H](C(=O)O)[C@H](c3ccc4c(c3)OCO4)CN2CC(=O)Nc2c(CC)cccc2CC)cc1	cell-free assay, competition with immobilised ligand	1 µM	remaining binding	100%
O=C(Nc1cnn(-c2csc(C(=O)NC3COC3)c2)c1)Nc1c(F)cccc1Cl	enzyme activity, inhibitor	5 µM	remaining activity	94.3%
Cc1ccc(C(=O)NCc2ccsc2)cc1C#Cc1cn(C(C)C)c2ncnc(N)c12	enzyme activity, inhibitor	1 µM	activity vs control	5%
c1ccc(CNc2nc(N3CCOc4ccccc43)nc3c2CCCC3)cc1	target engagement in cells, inhibitor, chemoproteomics	20 mM	inhibition	14.1%
Oc1ccc(-c2nc(-c3ccncc3)c(-c3ccc(F)cc3)[nH]2)cc1	cell-free assay	0.5 µM	remaining signal	32.8%
Nc1ncnc2occ(-c3ccc(NC(=O)Nc4cc(C(F)(F)F)ccc4F)cc3)c12	cell-free assay, inhibitor	20 µM	remaining signal	0%
C[C@@H]1CCN(C(=O)CC#N)C[C@@H]1N(C)c1ncnc2[nH]ccc12	cell-free assay, inhibitor	0.5 µM	remaining signal	105%
CCS(=O)(=O)c1cc2cc(C[C@](O)(CC(C)(C)c3ccc(F)cc3C(N)=O)C(F)(F)F)[nH]c2cn1	cell-free assay, competition with immobilised ligand	1 µM	remaining binding	100%
CNC(=O)c1cc(Oc2ccc(NC(=O)Nc3ccc(Cl)c(C(F)(F)F)c3)cc2)ccn1	cell-free assay	0.5 µM	remaining signal	104%
Cc1ccc(C(=O)Nc2ccc(CN3CCN(C)CC3)c(C(F)(F)F)c2)cc1C#Cc1cnc2cccnn12	enzyme activity, inhibitor	23.5 nM	remaining activity	69%
C[C@@H]1CN(c2cc(-c3n[nH]c4ccc(OC5(C)CC5)cc34)ncn2)C[C@H](C)O1	cell-free assay, competition with immobilised ligand	0.1 µM	remaining binding	100%
CN1CC(Oc2cnc(C#N)cc2-c2ccn3nc(NC(=O)C4CC4)cc3c2)C1	enzyme activity, inhibitor	1 µM	inhibition	8%
Cn1nc(C(=O)NCc2ccc(C(=O)O)cc2)cc1-c1ccc2[nH]ccc2c1	cell-free assay, competition with immobilised ligand	0.1 µM	remaining binding	100%
CC(C)(C)c1nc2c(s1)c1nc(N)ncc1c1ccc(NS(=O)(=O)c3c(F)cccc3F)c(F)c12	enzyme activity, inhibitor, radiometric	1 µM	remaining activity	102%
CC/C(=N\NC(=O)NCc1cccc(O)c1)c1ccc(O)c(C)c1O	enzyme activity, inhibitor	0.1 µM	inhibition	6.2%
